Laboratory results taken from ChEMBL document CHEMBL1126707, “Tetrapeptide tachykinin antagonists: synthesis and modulation of the physicochemical and pharmacological properties of a new series of partially cyclic analogs” (J Med Chem, 1993).
Peptide text beside a SMILES is read from it.

How the values were obtained:
[1] = Solubility was evaluated; type: physicochemical
[2] = target: T1, Substance-K receptor (Oryctolagus cuniculus, UniProt P79218); experiment: Tested for antagonist activity against NK-2 receptor in rabbit pulmonary artery by using Neurokinin A as agonist; type: functional; settings: read-out: pA2 (converted)
T1 sequence (P79218 whole entry): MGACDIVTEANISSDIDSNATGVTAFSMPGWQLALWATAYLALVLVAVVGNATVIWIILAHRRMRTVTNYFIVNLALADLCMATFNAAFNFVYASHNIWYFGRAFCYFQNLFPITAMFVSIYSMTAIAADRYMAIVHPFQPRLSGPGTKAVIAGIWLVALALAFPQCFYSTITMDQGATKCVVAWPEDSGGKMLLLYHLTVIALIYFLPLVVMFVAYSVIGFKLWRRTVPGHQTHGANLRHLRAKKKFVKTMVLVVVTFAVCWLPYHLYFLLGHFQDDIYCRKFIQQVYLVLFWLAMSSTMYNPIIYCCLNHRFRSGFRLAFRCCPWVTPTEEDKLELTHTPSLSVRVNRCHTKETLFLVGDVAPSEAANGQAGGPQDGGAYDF
Method in brief: (§1)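 Isolated-organ contractile bioassays: SP on rabbit vena cava (NK-1), neurokinin A on rabbit pulmonary artery (NK-2), neurokinin B on rat portal vein (NK-3); antagonist apparent affinity expressed as pA2 by Schild plot.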

[3] = target: T2, Neuromedin-K receptor (Rattus norvegicus, UniProt P16177); experiment: Tested for antagonist activity against NK-3 receptor in rat portal vein by using Neurokinin B as agonist; type: functional; settings: read-out: pA2 (converted); method in brief: as §1
T2 sequence (P16177 whole entry): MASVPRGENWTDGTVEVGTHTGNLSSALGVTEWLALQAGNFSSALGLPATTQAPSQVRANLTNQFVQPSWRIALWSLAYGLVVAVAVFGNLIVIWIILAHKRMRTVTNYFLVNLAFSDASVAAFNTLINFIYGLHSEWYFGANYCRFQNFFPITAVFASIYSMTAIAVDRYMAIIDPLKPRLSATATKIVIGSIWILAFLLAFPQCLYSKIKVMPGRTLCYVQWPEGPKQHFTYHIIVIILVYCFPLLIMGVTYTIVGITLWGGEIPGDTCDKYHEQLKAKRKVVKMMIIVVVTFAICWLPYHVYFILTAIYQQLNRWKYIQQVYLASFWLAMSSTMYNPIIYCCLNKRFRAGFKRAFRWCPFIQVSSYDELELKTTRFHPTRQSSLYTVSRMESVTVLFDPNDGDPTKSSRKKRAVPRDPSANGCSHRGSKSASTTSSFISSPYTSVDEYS

[4] = target: Substance-P receptor (Oryctolagus cuniculus); experiment: Tested for antagonist activity against NK1 receptor in rabbit vena cava by using substance P (SP) as agonist; settings: read-out: pA2 (converted)
[5] = target: T3, Substance-K receptor (Homo sapiens, UniProt P21452); experiment: Tested for binding affinity against human NK-2 receptor transfected on CHO cells using [125I]-His] NKA as radioligand; type: cell-based
T3 sequence (P21452 whole entry): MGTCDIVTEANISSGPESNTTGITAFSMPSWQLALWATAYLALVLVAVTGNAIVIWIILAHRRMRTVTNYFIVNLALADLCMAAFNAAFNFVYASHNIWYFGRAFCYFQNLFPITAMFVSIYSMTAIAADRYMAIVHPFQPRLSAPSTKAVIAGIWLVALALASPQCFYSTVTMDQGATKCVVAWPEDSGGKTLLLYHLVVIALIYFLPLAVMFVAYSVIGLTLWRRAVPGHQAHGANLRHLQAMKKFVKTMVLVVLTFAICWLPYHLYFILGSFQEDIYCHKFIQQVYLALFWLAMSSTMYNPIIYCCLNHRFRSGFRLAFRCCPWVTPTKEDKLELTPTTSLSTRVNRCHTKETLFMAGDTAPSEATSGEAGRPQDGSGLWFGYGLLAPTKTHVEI

[6] = target: T4, Substance-K receptor (Rattus norvegicus, UniProt P16610); experiment: Tested for binding affinity against rat NK-2 receptor transfected on CHO cells using [125I]-His] NKA as radioligand; type: cell-based
T4 sequence (P16610 whole entry): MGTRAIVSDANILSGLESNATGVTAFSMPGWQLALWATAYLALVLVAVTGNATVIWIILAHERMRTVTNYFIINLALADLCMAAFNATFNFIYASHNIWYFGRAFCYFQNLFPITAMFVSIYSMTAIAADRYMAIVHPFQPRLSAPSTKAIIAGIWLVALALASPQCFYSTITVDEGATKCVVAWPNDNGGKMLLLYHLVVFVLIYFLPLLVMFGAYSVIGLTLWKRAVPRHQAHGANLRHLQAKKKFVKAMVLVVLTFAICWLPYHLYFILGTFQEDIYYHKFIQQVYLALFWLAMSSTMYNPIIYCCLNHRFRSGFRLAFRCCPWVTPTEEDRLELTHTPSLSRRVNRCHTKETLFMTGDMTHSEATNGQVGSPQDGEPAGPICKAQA

[7] = tested on: Mus musculus; experiment: Tested for antinociceptive activity against mouse hotplate test for 60 min after oral administration of 40 mg/kg; type: functional
Method in brief: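 Male CD1 mice (25-30 g) on a 55 ± 0.2 °C plate; forepaw-licking latency measured 60 min after oral 40 mg/kg given in water (soluble) or 0.2% hydroxypropylcellulose (insoluble); % increase of reaction time versus vehicle controls; groups of 12 animals; Dunnett t-test.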

[8] = tested on: Mus musculus; experiment: Tested for antinociceptive activity against mouse hotplate test for 10 min after intravenous injection at 0.5 mg/kg
[9] = (§2) Binding affinity by displacement of tritiated substance P from its binding sites on membrane preparations from mouse brain; type: tissue-based
[10] = (§3) Binding affinity by displacement of tritiated substance P from its binding sites on membrane preparations from rat brain; type: tissue-based
[11] = organism: Rattus norvegicus; experiment: as §3
[12] = organism: Mus musculus; experiment: as §2

Row | solubility [1] | Kb [2] | Kb [3] | Kb [4] | Compound | further results
1 | < 10 µg/mL | 15.8 µM | 0.158 µM | 0.1 µM | COC(=O)n1cc(C[C@@H](NC(=O)C[C@@H]2NC(=O)[C@@H]3C4CCC(CC4)N3C2=O)C(=O)N[C@@H](Cc2ccccc2)C(=O)N(C)Cc2ccccc2)c2ccccc21 | –
2 | < 10 µg/mL | 12.6 µM | 1.26 µM | 0.126 µM | CN(Cc1ccccc1)C(=O)[C@H](Cc1ccccc1)NC(=O)[C@@H](Cc1cn(C(=O)OC(C)(C)C)c2ccccc12)NC(=O)C[C@@H]1NC(=O)[C@@H]2C3CCC(CC3)N2C1=O | –
3 | < 10 µg/mL | 10 µM | 7.94 µM | – | CN(Cc1ccccc1)C(=O)[C@H](Cc1ccccc1)NC(=O)[C@@H](Cc1cn(C)c2ccccc12)NC(=O)C[C@@H]1NC(=O)[C@@H]2C3CCC(CC3)N2C1=O | IC50 [5]: 0.079 µM; IC50 [6]: 0.489 µM; Increase [7]: 10%; Increase [8]: 17%
4 | – | – | – | – | CSCC[C@@H](NC(=O)[C@H](CC(C)C)NC(=O)CNC(=O)[C@H](Cc1ccccc1)NC(=O)[C@H](Cc1ccccc1)NC(=O)[C@H](CCC(N)=O)NC(=O)[C@H](CCC(N)=O)NC(=O)[C@@H]1CCCN1)C(N)=O | Ki [9]: 0.75 µM; Ki [10]: 0.75 µM
5 | < 10 µg/mL | 1.26 µM | 1.58 µM | 0.158 µM | CN(Cc1ccccc1)C(=O)[C@H](Cc1ccccc1)NC(=O)[C@@H](Cc1cn(C(=O)OCc2ccccc2)c2ccccc12)NC(=O)C[C@@H]1NC(=O)[C@@H]2C3CCC(CC3)N2C1=O | –
6 | < 10 µg/mL | 15.8 µM | 12.6 µM | 12.6 µM | CCCCCCCC(=O)n1cc(C[C@@H](NC(=O)C[C@@H]2NC(=O)[C@@H]3C4CCC(CC4)N3C2=O)C(=O)N[C@@H](Cc2ccccc2)C(=O)N(C)Cc2ccccc2)c2ccccc21 | –
7 | – | – | 0.631 µM | – | CC(C)C[C@H](NC(=O)[C@H](CC(C)C)NC(=O)[C@@H](Cc1c[nH]c2ccccc12)NC(=O)[C@H](Cc1ccccc1)NC(=O)[C@@H](Cc1c[nH]c2ccccc12)NC(=O)[C@H](CCC(N)=O)NC(=O)[C@H](CCC(N)=O)NC(=O)[C@@H]1CCCN1C(=O)[C@H](CCCCN)NC(=O)[C@@H]1CCCN1C(=O)[C@H](N)CCCN=C(N)N)C(N)=O (HELM PEPTIDE1{[dR].P.K.P.Q.Q.[dW].F.[dW].L.L.[am]}$$$$V2.0) | Ki [11]: 2.6 µM; Ki [12]: 2.6 µM
